Tests used:
[1] = folding enthalpy; higher = less favourable; fluorescence melt of hairpins on a sequencing array, two-state fit; details: sodium 0.088 M
Summary of the method: (§1)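 Melting temperature and folding enthalpy were derived from bootstrapped two-state fits. The fitted temperatures were raised by 9.35 °C to agree with UV melts, and four replicates were combined by inverse variance. The underlying data were Cy3 fluorescence images of library hairpins, with annealed Cy3 and quencher oligos, on a sequenced MiSeq flow cell in 50 mM Na-HEPES pH 8.0, 25 mM NaCl, taken in 2.5 °C steps up to 60 °C, normalised to pre-quench Cy3 and to control constructs.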

[2] = melting temperature; fluorescence melt of hairpins on a sequencing array, two-state fit, raised by 9.35 °C to match UV melts; details: sodium 0.088 M
Summary of the method: as §1

GCGGTCCCGAAAGGGCGC (((..(((....))))))
folding enthalpy [1]: -18.5 kcal/mol
Tm [2]: 60.1 °C

GCGGTCGAAAGACCCCGC ((((((....)))..)))
folding enthalpy [1]: -14.9 kcal/mol
Tm [2]: 47.5 °C

GCGGTCGAAAGACCCGC ((((((....))).)))
folding enthalpy [1]: -24 kcal/mol
Tm [2]: 66.8 °C

GCGGTCGAAAGACGACGC ((((((....)))..)))
folding enthalpy [1]: -37.4 kcal/mol
Tm [2]: 53.8 °C

GCGGTCGACCGC ((((....))))
folding enthalpy [1]: -38.5 kcal/mol
Tm [2]: 67.7 °C

GCGGTCGCCGC ((((...))))
folding enthalpy [1]: -5.62 kcal/mol
Tm [2]: 60.6 °C

GCGGTCGGAAACAACCGC (((((.(....).)))))
folding enthalpy [1]: -34.7 kcal/mol
Tm [2]: 55.1 °C

GCGGTCGGCCGC ((((....))))
folding enthalpy [1]: -24.2 kcal/mol
Tm [2]: 60.1 °C

GCGGTCTCGAAAGAGCGC (((..(((....))))))
folding enthalpy [1]: -38.2 kcal/mol
Tm [2]: 58.6 °C

GCGGTGACCCGC ((((....))))
folding enthalpy [1]: -23.1 kcal/mol
Tm [2]: 55.3 °C

GCGGTGACGAAAGTCCGC (((..(((....))))))
folding enthalpy [1]: -30.8 kcal/mol
Tm [2]: 57.2 °C

GCGGTGCGAAAGCAAAGC ((..(((....)))..))
folding enthalpy [1]: -32.1 kcal/mol
Tm [2]: 63.3 °C

GCGGTGCGAAAGCAAGGC ((..(((....)))..))
folding enthalpy [1]: -19.1 kcal/mol
Tm [2]: 51.2 °C

GCGGTGCGAAAGCAGGGC ((..(((....)))..))
folding enthalpy [1]: -20.5 kcal/mol
Tm [2]: 55.2 °C

GCGGTGCGAAAGCGCGGC ((.(.((....)).).))
folding enthalpy [1]: -25 kcal/mol
Tm [2]: 64.5 °C

GCGGTGCGAAAGCGCTGC ((.(.((....)).).))
folding enthalpy [1]: -21.6 kcal/mol
Tm [2]: 66.9 °C

GCGGTGGGAAACCACCAC (.(((((....))))).)
folding enthalpy [1]: -12.4 kcal/mol
Tm [2]: 48.1 °C

GCGGTGGGAAACCATCGC (((.(((....))).)))
folding enthalpy [1]: -40.9 kcal/mol
Tm [2]: 61.8 °C

GCGGTGTTCCGC ((((....))))
folding enthalpy [1]: -20 kcal/mol
Tm [2]: 65.7 °C

GCGGTTCCCGC ((((...))))
folding enthalpy [1]: -22.1 kcal/mol
Tm [2]: 67.5 °C

GCGGTTGGAAACAGCCGC ((((.((....)).))))
folding enthalpy [1]: -40.1 kcal/mol
Tm [2]: 64.6 °C

GCGGTTGTCCGC ((((....))))
folding enthalpy [1]: -23.5 kcal/mol
Tm [2]: 58.6 °C

GCGGTTTGCCGC ((((....))))
folding enthalpy [1]: -41.2 kcal/mol
Tm [2]: 60.6 °C

GCGTAAAACGC ((((...))))
folding enthalpy [1]: -21.7 kcal/mol
Tm [2]: 52.9 °C

GCGTAAGCGAAAGCTCGC (((..(((....))))))
folding enthalpy [1]: -17.6 kcal/mol
Tm [2]: 48.4 °C

GCGTAAGGAAACCTACGC (((((.(....).)))))
folding enthalpy [1]: -40 kcal/mol
Tm [2]: 49 °C

GCGTAAGGAAACTCACGC ((((.((....)).))))
folding enthalpy [1]: -26.5 kcal/mol
Tm [2]: 43.8 °C

GCGTAAGGAAACTTGCGC (((.(((....))).)))
folding enthalpy [1]: -39.4 kcal/mol
Tm [2]: 54.6 °C

GCGTAATTACGC ((((....))))
folding enthalpy [1]: -30 kcal/mol
Tm [2]: 51.7 °C

GCGTACAGACGC ((((....))))
folding enthalpy [1]: -22.5 kcal/mol
Tm [2]: 51 °C

GCGTACGAAAGTAACCGC ((((((....)))..)))
folding enthalpy [1]: -22.1 kcal/mol
Tm [2]: 45 °C

GCGTACGAAAGTACCCGC ((((((....)))..)))
folding enthalpy [1]: -14.2 kcal/mol
Tm [2]: 40.2 °C

GCGTACGCGAAAGCGCGC (((..(((....))))))
folding enthalpy [1]: -16.8 kcal/mol
Tm [2]: 58.5 °C

GCGTACGGAAACGCACGC ((((.((....)).))))
folding enthalpy [1]: -46.7 kcal/mol
Tm [2]: 55.4 °C

GCGTACGGAAACGTGCGC (((.(((....))).)))
folding enthalpy [1]: -54.1 kcal/mol
Tm [2]: 64.6 °C

GCGTACGGAAACGTGTGC ((..(((....)))..))
folding enthalpy [1]: -29.1 kcal/mol
Tm [2]: 44.7 °C

GCGTACGGACGC ((((....))))
folding enthalpy [1]: -29.5 kcal/mol
Tm [2]: 52.9 °C

GCGTACTCACGC ((((....))))
folding enthalpy [1]: -19.5 kcal/mol
Tm [2]: 52.3 °C

GCGTAGAAATACGC (((((....)))))
folding enthalpy [1]: -25.1 kcal/mol
Tm [2]: 55.2 °C

GCGTAGAGACGC ((((....))))
folding enthalpy [1]: -13.3 kcal/mol
Tm [2]: 49.1 °C

GCGTAGCGAAAGCAAGGC ((.(.((....)).).))
folding enthalpy [1]: -7.5 kcal/mol
Tm [2]: 35.5 °C

GCGTAGCGAAAGCAGCGC (((..((....))..)))
folding enthalpy [1]: -16.6 kcal/mol
Tm [2]: 65.4 °C

GCGTAGCGAAAGCGAGGC ((.(.((....)).).))
folding enthalpy [1]: -7.75 kcal/mol
Tm [2]: 46.6 °C

GCGTAGCGAAAGCGTCGC (((..((....))..)))
folding enthalpy [1]: -20.5 kcal/mol
Tm [2]: 61.4 °C

GCGTAGCGAAAGCTCAGC ((..(((....)))..))
folding enthalpy [1]: -10.8 kcal/mol
Tm [2]: 46 °C

GCGTAGCGAAAGCTCCGC (((.(((....))).)))
folding enthalpy [1]: -40 kcal/mol
Tm [2]: 49.7 °C

GCGTAGCGAAAGCTTCGC (((.(((....))).)))
folding enthalpy [1]: -36.2 kcal/mol
Tm [2]: 55 °C

GCGTAGCGAAAGCTTGGC ((..(((....)))..))
folding enthalpy [1]: -7.38 kcal/mol
Tm [2]: 36.5 °C

GCGTAGCTACGC ((((....))))
folding enthalpy [1]: -12.6 kcal/mol
Tm [2]: 68.1 °C
